Among the data in ChEMBL document CHEMBL2062470, “Fungal bis-Naphthopyrones as Inhibitors of Botulinum Neurotoxin Serotype A” (ACS Med Chem Lett, 2012) are inhibition, TIME and IC50 values, retold here.

pIC50: −log10 of the molar value.

Test [1] concerns the target Botulinum neurotoxin type A (Clostridium botulinum (strain Hall / ATCC 3502 / NCTC 13319 / Type A)) (UniProt P0DPI1). The test can be described thus: Inhibition of Clostridium botulinum Hall BoNT/A protease activity using Ac-SNKTRIDEANQRATKML-NH2 as substrate at 20 uM after 5 mins by RP-HPLC analysis. In a few lines:
(§1)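 HPLC-based BoNT/A protease assay; single-point percent inhibition of protease activity at 100 or 20 μM compound.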

The target is the same in test [2]. Kind of test: Inhibition of Clostridium botulinum Hall BoNT/A-mediated paralysis in CD1 mouse phrenic nerve hemidiaphragm assessed as time required to 50% loss of twitch tension at 2 uM measured upto 5 hrs (reference value: 62 mins).
Test [3] has the same target. The test can be described thus: Inhibition of Clostridium botulinum Hall BoNT/A protease activity using Ac-SNKTRIDEANQRATKML-NH2 as substrate at 100 uM after 5 mins by RP-HPLC analysis. The method in brief:
as §1

For test [4] the target is unchanged. The test can be described thus: Inhibition of Clostridium botulinum Hall BoNT/A-mediated paralysis in CD1 mouse phrenic nerve hemidiaphragm assessed as time required to 50% loss of twitch tension at 20 uM measured upto 5 hrs (reference value: 62 mins).
Test [5] addresses Botulinum neurotoxin type A (Clostridium botulinum (strain Hall / ATCC 3502 / NCTC 13319 / Type A), UniProt P0DPI1). The test can be described thus: Inhibition of Clostridium botulinum Hall BoNT/A protease activity using Ac-SNKTRIDEANQRATKML-NH2 as substrate after 5 mins by RP-HPLC analysis. In a few lines: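 HPLC-based BoNT/A protease assay; percent inhibition measured at nine compound concentrations, with IC50 derived by curve fitting.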

Sequence of Botulinum neurotoxin type A (P0DPI1 2-448 limits assumed): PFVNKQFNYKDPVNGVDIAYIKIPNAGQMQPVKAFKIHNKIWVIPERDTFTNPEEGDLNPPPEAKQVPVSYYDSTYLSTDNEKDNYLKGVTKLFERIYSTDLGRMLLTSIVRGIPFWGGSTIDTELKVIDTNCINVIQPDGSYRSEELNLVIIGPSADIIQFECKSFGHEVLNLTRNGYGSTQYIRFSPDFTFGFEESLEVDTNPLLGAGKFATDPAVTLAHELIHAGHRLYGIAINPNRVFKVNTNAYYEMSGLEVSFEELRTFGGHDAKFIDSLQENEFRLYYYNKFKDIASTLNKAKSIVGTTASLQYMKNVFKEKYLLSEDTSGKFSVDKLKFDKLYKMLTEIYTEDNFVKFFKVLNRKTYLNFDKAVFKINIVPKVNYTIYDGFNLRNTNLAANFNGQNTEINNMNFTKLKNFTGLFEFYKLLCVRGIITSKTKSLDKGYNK
Sequence of Botulinum neurotoxin type A (Clostridium botulinum (strain Hall / ATCC 3502 / NCTC 13319 / Type A)) (P0DPI1 2-448 limits assumed): as above

In the case of `CCC[C@H]1Cc2cc3c(-c4c(O)cc(O)c5c(O)c6c(cc45)C[C@H](CCC)OC6=O)c(O)cc(O)c3c(O)c2C(=O)O1`, the inhibition in test [1] amounted to 85%; in test [3], 96%. The TIME was 3.15 h in test [2] and 3.28 h in test [4].
With `CCOc1ccc(C(Nc2cccnc2)c2cc(Cl)c3cccnc3c2O)cc1` (racemic), the negative-log IC50 (pIC50) in test [5] is 5.68. Also, the figures for the inhibition in test [1] and in test [3] were 96.2% and 98%, respectively. In addition, the TIME in test [2] and in test [4] was 5 h in each case.
`CCC[C@H]1Cc2cc3c(-c4c(O)cc(O)c5c(O)c6c(cc45)C[C@H](CCC)OC6=O)c(O)cc(O)c3c(O)c2C(=O)O1` (single isomer, unassigned; atropisomer): the inhibition in test [1] was 67%; in test [3] it was 80.3%. In addition, the TIME was 2.9 h in test [2] and 1.58 h in test [4].
In test [5], `CCC[C@H]1Cc2cc3c(-c4c(O)cc(O)c5c(O)c6c(cc45)C[C@H](CCC)OC6=O)c(O)cc(O)c3c(O)c2C(=O)O1` (single isomer, unassigned; atropisomer) [TALARODERXINE A] had a negative logarithm of the IC50 (pIC50) of 5.00.
With `CC1CC(=O)c2c(cc3c(-c4c(O)cc(O)c5c(O)c6c(cc45)OC(C)CC6=O)c(O)cc(O)c3c2O)O1` (stereo not drawn) [CEPHALOCHROMIN], the negative logarithm of the IC50 (pIC50) in test [5] is 4.53. The inhibition was 45% in test [1] and 72% in test [3]. Moreover, in test [4], the TIME turned out to be 0.983 h.
Compound `C[C@H]1Oc2cc3c(-c4c(O)cc(O)c5c(O)c6c(cc45)O[C@H](C)[C@@H](C)C6=O)c(O)cc(O)c3c(O)c2C(=O)[C@@H]1C` [CHAETOCHROMIN A] had a pIC50 in test [5] of 4.61. Moreover, the inhibition amounted to 55% in test [1] and 74% in test [3]. Also, the TIME in test [2] stood at 1.73 h; in test [4], 3.13 h.
In turn, `COC(=O)[C@]12Oc3ccc(-c4ccc5c(c4O)C(=O)C4=C(O)C[C@@H](C)[C@H](O)[C@@]4(C(=O)OC)O5)c(O)c3C(=O)C1=C(O)C[C@@H](C)[C@@H]2O` [SECALONIC ACID A] had a pIC50 in test [5] of 4.54. For the same compound, the inhibition is 39.1% in test [1] and 64.5% in test [3]. Further, the TIME in test [4] turned out to be 1.12 h.
Take `Cc1cc(O)c2c(c1)C(=O)c1c(c(O)cc(O)c1-c1c(O)cc(O)c3c1C(=O)c1cc(C)cc(O)c1C3=O)C2=O` [SKYRIN]: in test [5], the pIC50 was 4.50. The figures for the inhibition in test [1] and in test [3] were 40.3% and 74.3%, respectively. Besides, the results for the TIME in test [2] and in test [4] were 1.07 h and 1.35 h, respectively.
Consider `CCC[C@H]1Cc2cc3c(-c4c(O)cc(O)c5c(O)c6c(cc45)C[C@H](CCC)OC6=O)c(O)cc(O)c3c(O)c2C(=O)O1` [TALARODERXINE A], for which, in test [5], the pIC50 is 5.43.
